The test system of data set [1] is Mus musculus. Put plainly: Antialzheimer activity in 5XFAD mouse assessed as microglial numbers by measuring number of Iba positive cells per FOV in […] cortex at 75 ppm administered as rodent chow starting from 1.5 months and measured after 5 months by immunolabeling based confocal microscopic analysis (reference value: 176 to 654). Format: functional. The conditions noted are these: route po, time 3.5 months, 2555 h. Put shortly:
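5xFAD mice fed PLX3397 at 75 ppm in AIN-76A chow from 1.5 to 5 months of age; retrosplenial and somatosensory cortex sections stained with Thio-S and immunolabeled for IBA1; confocal imaging, IBA1+ cells and plaques quantified per region; two-tailed independent t-test, n = 4–5 per group, mean ± SEM.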

Data set [2] deals with cGMP-dependent protein kinase 1 (Homo sapiens, UniProt Q13976). Put plainly: Inhibition of PRKG1 (unknown origin).
The target in the next data set is Ephrin type-B receptor 3 (Homo sapiens, UniProt P54753). The data set can be described thus: Inhibition of EPHB3 (unknown origin).
For data set [3], the target named is ALK tyrosine kinase receptor (Homo sapiens, UniProt Q9UM73). Put plainly: Inhibition of ALK (unknown origin).
Data set [4] in a line: Effect on Chrm3 gene expression in wildtype mouse hippocampus assessed as percent change in Reads Per kilo base per Million mapped reads at 1200 ppm administered as rodent chow starting from 1.5 months and measured after 7 months by RNA-Seq analysis (reference value: 85.337 to 114.189 %). The conditions noted are these: route po, time 5.5 months, 4015 h. The format is functional. Put shortly: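 WT and 5xFAD mice were treated with 1200 ppm PLX5622 chow or control chow from 1.5 to 7 months of age. Brains were microdissected into cortex, hippocampus and thalamus, and RNA was extracted from tissue powder. Whole-transcriptome RNA-Seq libraries were sequenced, with n = 4 per group per region (48 samples).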

Data set [5] is described as follows: Drug concentration in wildtype mouse plasma at 1200 ppm administered as rodent chow for 10 to 24 weeks. Format: ADME, cell-free. The conditions noted are these: po, time 10-24 weeks. Put shortly: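 WT or 5xFAD mice were started at 1.5 months of age on PLX5622 formulated at 1200 ppm in AIN-76A chow, with control chow as comparison. Feeding ran for 10 or 24 weeks. Terminal plasma and brain drug levels were then measured. Groups were sex-balanced and compared by two-tailed independent t-test.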

The target of data set [6] is T1, Macrophage colony-stimulating factor 1 receptor (Mus musculus) (UniProt P09581).
T1 sequence (whole entry): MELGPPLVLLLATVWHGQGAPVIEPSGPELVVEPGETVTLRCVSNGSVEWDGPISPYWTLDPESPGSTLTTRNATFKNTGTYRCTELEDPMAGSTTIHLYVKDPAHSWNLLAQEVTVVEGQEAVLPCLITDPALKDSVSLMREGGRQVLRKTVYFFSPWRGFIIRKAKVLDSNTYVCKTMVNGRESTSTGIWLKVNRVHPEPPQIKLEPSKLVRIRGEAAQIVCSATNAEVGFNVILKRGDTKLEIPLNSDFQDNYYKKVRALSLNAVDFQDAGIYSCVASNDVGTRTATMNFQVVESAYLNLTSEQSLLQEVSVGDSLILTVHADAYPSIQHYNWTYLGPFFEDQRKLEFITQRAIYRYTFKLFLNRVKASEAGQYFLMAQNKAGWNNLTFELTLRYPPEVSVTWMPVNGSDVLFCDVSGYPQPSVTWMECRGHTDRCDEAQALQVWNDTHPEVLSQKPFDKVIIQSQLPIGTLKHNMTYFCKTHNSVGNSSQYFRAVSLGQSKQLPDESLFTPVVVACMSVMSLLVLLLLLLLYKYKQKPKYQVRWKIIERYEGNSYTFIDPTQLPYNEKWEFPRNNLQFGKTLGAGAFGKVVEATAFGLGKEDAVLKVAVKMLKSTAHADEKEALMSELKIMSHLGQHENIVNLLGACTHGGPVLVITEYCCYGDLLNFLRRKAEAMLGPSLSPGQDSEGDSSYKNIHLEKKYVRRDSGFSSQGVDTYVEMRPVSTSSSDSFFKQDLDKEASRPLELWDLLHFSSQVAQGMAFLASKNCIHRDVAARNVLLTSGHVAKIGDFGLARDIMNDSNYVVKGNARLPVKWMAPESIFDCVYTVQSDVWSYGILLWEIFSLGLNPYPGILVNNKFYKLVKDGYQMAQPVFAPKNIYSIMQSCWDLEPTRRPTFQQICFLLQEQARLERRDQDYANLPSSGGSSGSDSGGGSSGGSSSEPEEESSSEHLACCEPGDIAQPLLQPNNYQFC
Put plainly: In vivo inhibition of CSF1R in wildtype mouse assessed as number of Iba1 positive cells per FOV in thalamus cortex at 1200 ppm administered as rodent chow starting from 1.5 months to 4 months followed by compound removal and measured after 1 months by immunolabelling based confocal microscopic analysis (reference value: 232 to 320). Format: functional. The conditions noted are these: route po, time 2.5 months.

Data set [7] in a line: AUC (0 to infinity) in male rat at 1.13 mg/kg, iv administered as single dose. The conditions noted are these: in vivo. Format: ADME, organism-based.
Data set [8] can be described thus: Effect on Itgax gene expression in wild type mouse thalamus at 1200 ppm administered as rodent chow starting from 1.5 months and measured after 7 months by RNA-Seq analysis (reference value: 0.077 to 0.240 RPKM). Format: functional. The conditions noted are these: route po, time 5.5 months, 4015 h.
A short description of data set [9]: Effect on Ctsz gene expression in 5XFAD mouse hippocampus at 1200 ppm administered as rodent chow starting from 1.5 months and measured after 7 months by RNA-Seq analysis (reference value: 34.576 to 51.120 RPKM). Format: functional. The conditions noted are these: route po, time 5.5 months, 4015 h.
Data set [10] concerns the target Phosphatidylinositol 3-kinase catalytic subunit type 3 (Homo sapiens, UniProt Q8NEB9). Put plainly: Inhibition of PIK3C3 (unknown origin).
Data set [11] concerns the target T1, Macrophage colony-stimulating factor 1 receptor (Mus musculus). The data set can be described thus: In vivo inhibition of CSF1R in wildtype mouse assessed as number of GFAP positive cells per FOV at 1200 ppm administered as rodent chow starting from 1.5 months and measured after 4 months by immunolabeling based confocal microscopic analysis (reference value: 1 to 7). Format: functional. The conditions noted are these: route po, time 2.5 months.

Data set [12] has as its system Mus musculus. Put plainly: Antialzheimer activity in 5XFAD mouse assessed as number of entries to center zone at 1200 ppm administered as rodent chow for 10 to 24 weeks by Open field test (reference value: 22 to 55). The conditions noted are these: route po, time 10-24 weeks. Format: functional.
Data set [13] concerns the target Leucine-rich repeat serine/threonine-protein kinase 2 (Homo sapiens, UniProt Q5S007). Put plainly: Inhibition of LRRK2 (unknown origin).
Data set [14] can be described thus: Ratio of drug concentration in 5XFAD mouse brain to plasma at 1200 ppm administered as rodent chow for 180 days. The format is ADME, cell-free. The conditions noted are these: brain and plasma, route po, time 180 day, read-out: BPR.
In data set [15] the test system is Mus musculus. The data set can be described thus: Antialzheimer activity in 5XFAD mouse assessed as number of Iba positive cells per FOV in somatosensory cortex at 1200 ppm administered as rodent chow starting from 1.5 months and measured after 7 months (reference value: 335 to 848). Format: functional. The conditions noted are these: route po, time 5.5 months, 4015 h.

Data set [16] has as its system Mus musculus. Put plainly: Effect on circulating leukocytes in wildtype mouse assessed as percentage of CD45+/PI- cells expressing CD11b at 1200 ppm administered as rodent chow for 10 to 24 weeks (reference value: 6.22 to 25.7 %). Format: functional. The conditions noted are these: route po, time 10-24 weeks.

Structures are written as SMILES.

Ephrin type-B receptor 3, sequence (P54753 whole entry): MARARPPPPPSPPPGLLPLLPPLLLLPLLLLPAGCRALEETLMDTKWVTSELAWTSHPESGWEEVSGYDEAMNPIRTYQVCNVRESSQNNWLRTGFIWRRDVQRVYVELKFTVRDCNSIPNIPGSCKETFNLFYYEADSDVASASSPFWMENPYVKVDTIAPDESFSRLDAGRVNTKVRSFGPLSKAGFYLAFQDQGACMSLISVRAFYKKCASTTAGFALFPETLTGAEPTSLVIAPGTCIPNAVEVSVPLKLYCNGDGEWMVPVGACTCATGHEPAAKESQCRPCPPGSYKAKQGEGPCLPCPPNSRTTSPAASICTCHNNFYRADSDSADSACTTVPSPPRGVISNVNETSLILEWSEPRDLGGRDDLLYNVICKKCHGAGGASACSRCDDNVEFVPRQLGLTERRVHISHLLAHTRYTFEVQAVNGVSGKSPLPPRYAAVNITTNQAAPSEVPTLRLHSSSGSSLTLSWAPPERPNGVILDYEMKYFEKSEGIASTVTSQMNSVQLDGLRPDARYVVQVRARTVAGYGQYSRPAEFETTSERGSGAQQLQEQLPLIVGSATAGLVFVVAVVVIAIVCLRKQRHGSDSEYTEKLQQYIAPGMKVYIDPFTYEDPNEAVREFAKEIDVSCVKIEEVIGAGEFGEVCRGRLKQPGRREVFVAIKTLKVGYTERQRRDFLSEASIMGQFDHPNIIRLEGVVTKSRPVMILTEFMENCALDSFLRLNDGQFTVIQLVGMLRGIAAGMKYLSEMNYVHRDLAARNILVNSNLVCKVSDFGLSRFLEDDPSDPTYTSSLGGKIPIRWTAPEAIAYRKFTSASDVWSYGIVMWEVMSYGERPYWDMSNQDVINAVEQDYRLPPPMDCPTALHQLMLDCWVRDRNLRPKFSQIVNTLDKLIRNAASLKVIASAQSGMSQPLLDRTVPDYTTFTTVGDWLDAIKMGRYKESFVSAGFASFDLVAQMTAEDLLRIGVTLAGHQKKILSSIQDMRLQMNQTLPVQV
ALK tyrosine kinase receptor, sequence (Q9UM73 whole entry): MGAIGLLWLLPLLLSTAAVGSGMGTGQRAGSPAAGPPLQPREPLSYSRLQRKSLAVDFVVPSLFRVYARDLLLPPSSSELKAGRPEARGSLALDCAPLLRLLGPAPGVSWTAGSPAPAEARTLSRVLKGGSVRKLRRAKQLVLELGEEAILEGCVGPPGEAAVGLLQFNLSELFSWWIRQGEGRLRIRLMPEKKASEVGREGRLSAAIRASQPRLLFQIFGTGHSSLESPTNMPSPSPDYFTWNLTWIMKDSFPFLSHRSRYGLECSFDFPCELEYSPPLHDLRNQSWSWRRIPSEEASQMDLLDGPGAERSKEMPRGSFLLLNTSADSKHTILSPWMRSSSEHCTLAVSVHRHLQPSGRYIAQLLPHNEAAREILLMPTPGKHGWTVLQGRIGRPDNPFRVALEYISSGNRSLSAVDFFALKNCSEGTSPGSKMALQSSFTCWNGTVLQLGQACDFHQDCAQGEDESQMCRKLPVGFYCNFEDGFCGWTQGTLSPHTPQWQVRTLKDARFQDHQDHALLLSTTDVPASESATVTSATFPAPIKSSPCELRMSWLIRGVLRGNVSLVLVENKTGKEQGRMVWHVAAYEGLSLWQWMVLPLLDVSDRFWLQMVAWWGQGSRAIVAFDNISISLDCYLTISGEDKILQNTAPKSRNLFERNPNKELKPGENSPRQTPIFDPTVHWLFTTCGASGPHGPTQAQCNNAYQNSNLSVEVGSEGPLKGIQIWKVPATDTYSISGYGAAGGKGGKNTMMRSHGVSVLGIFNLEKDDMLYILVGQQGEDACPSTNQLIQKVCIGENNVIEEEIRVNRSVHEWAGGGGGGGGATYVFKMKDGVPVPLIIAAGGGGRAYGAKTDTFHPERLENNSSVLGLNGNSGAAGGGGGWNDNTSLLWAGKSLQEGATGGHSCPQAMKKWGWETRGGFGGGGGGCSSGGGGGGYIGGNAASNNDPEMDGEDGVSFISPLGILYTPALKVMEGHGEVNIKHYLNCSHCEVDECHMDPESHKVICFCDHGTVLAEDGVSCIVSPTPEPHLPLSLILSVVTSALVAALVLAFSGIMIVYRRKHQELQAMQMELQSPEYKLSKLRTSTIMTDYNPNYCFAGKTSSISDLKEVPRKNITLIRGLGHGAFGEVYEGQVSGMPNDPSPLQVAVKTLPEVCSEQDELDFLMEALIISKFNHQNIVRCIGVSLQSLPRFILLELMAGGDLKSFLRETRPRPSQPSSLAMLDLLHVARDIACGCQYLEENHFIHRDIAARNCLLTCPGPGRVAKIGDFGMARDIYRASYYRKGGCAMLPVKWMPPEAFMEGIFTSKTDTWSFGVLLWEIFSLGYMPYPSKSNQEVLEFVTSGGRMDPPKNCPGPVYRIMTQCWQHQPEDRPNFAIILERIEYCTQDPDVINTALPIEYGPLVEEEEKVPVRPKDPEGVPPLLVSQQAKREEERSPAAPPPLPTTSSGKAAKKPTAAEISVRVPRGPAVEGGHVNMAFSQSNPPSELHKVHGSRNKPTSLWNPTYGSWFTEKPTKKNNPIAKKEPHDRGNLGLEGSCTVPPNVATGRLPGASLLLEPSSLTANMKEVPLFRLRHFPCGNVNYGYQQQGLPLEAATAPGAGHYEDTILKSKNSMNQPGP
cGMP-dependent protein kinase 1, sequence (Q13976 whole entry): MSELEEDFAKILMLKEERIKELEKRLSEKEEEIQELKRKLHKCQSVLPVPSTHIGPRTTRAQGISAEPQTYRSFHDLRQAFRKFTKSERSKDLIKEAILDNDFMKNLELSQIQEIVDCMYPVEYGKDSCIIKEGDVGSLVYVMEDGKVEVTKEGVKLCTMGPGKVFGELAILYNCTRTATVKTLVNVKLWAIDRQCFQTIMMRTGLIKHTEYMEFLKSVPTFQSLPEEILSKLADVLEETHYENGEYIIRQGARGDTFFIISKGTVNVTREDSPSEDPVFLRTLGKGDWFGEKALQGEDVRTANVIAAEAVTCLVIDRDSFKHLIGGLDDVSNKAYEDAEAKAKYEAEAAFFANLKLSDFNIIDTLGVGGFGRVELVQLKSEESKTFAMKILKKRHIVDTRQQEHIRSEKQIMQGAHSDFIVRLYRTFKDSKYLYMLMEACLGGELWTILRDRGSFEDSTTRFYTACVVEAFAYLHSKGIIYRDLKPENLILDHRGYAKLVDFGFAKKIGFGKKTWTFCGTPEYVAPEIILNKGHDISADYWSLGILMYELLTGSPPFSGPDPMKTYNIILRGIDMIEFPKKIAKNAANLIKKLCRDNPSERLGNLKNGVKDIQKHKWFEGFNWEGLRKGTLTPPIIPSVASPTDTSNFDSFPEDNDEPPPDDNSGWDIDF
Phosphatidylinositol 3-kinase catalytic subunit type 3, sequence (Q8NEB9 whole entry): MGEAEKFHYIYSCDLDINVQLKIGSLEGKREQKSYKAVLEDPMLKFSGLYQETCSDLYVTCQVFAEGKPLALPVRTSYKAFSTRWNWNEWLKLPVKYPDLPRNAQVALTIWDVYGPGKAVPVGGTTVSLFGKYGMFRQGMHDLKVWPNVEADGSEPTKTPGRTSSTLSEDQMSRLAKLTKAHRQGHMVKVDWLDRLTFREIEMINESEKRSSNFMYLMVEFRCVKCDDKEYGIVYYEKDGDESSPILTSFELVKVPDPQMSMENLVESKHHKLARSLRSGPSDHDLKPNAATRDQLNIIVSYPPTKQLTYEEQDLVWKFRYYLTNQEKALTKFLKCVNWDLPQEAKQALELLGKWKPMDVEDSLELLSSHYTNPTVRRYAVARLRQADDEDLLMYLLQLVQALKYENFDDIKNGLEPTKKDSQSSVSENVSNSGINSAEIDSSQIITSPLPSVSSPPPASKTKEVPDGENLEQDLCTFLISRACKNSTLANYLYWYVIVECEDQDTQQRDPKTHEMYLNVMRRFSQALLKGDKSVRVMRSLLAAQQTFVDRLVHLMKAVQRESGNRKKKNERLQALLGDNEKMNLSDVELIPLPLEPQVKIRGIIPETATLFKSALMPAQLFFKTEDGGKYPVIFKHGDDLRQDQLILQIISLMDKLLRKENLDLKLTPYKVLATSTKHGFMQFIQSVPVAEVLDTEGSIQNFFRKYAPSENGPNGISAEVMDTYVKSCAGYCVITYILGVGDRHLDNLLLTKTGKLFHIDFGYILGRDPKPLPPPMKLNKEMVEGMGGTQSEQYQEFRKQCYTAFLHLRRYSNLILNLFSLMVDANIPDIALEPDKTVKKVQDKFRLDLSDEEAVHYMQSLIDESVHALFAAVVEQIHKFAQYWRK

Consider `FC(F)(F)c1ccc(CNc2ccc(Cc3c[nH]c4ncc(Cl)cc34)cn2)cn1` [PEXIDARTINIB], for which the Activity with Mus musculus [1] stood at 229.
What is called IC50 is the point on the concentration scale where inhibition reaches its midpoint. In general, AUC(0-inf) refers to total exposure, with the tail of the curve extrapolated. `COc1ncc(F)cc1CNc1ccc(Cc2c[nH]c3ncc(C)cc23)c(F)n1` [PLX-5622]: the IC50 (in [2]; against Ephrin type-B receptor 3; in data set [3]; in data set [10]; in [13]) was above 1000 nM in each case. The Activity was found to be 79.458% in data set [4]; 270 in data set [6]; 0 RPKM in data set [8]; 16.426 RPKM in data set [9]; 4 in data set [11]; 7 with Mus musculus [12]. Further, the values for the Activity with Mus musculus [15] and in the data set on Mus musculus [16] were 0 and 18.9%, respectively. This compound also displayed a concentration in [5] of 17.8 µM. For the same compound, the AUC(0-inf) in data set [7] amounted to 2630 ng·h/mL. Moreover, in data set [14], the Kp at 4320 h was 0.26.

(Values after ChEMBL document CHEMBL5649170, “Sustained microglial depletion with CSF1R inhibitor impairs parenchymal plaque development in an Alzheimer's disease model” (Nat Commun, 2019).)
